Test results reported in paper PMC9056317 (RSC Advances, 2020).
Where two headings read alike, the source gives them in different places. Values belong to the compound of their own block, whether it stands above or below them.

Experiments:
[1] = test system: HCMV (Towne-BAC-GFP strain); type: cell-based, human cytomegalovirus; settings: HFF-1 cells pre-treated with 10 μM compound for 1 hour, HCMV MOI 3.0
How it was run: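 HFF-1 cells were grown in DMEM with 10% FBS, sodium pyruvate and L-glutamine at 37 °C, 5% CO2. They were pre-treated for 1 h with test compound or DMSO control, then infected with Towne-BAC-GFP HCMV. GFP-positive infected cells were quantified by fluorescence microscopy.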

[2] = test system: HFF-1 cells; test: Cytotoxic assessment on HFF cells by trypan blue exclusion assay; type: cell-based, human; settings: 2× the IC50 concentrations, maintained on cells for 5 days
How it was run: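 Confluent HFF-1 cells (DMEM, 10% FBS, 37 °C, 5% CO2) were treated with test compound or left untreated, then infected with HCMV (MOI 3.0) or left uninfected. At day 5, cells were trypsinised and mixed 1:1 with 0.4% trypan blue. Percent viable cells was read on an automated cell counter. Three independent experiments, SEM.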

[3] = test system: MDA MB 231 cells; test: MDA MB 231 proliferation MTT assay; type: cell-based; settings: for anti-proliferative effect in MDA MB 231: 100 μM, data not shown; for IC50: Homo sapiens, MDA-MB-231, 72 h, read-out: IC50 in MDA MB 231
How it was run: (§1)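 MDA MB 231 cells (DMEM, 10% FBS, 37 °C, 5% CO2, split every 3–4 days) were plated at 2000 per well and incubated overnight, then the medium was replaced with test compound for 72 h. MTT was added for 4 h at 37 °C, and formazan was dissolved in DMSO. A570 was read with a 630 nm reference. IC50: 0.78–100 μM, non-linear regression of survival %.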

[4] = test system: human glioblastoma cell line GBM6; test: GBM6 proliferation MTT assay; type: cell-based; settings: for anti-proliferative activity in GBM6: 100 μM, MTT 72 hours after treatment; for IC50: Homo sapiens
How it was run: as §1, with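 “GBM6” for “MDA MB 231”, “CO2)” for “CO2, split every 3–4 days)”, “1000” for “2000”, “reference. Single-dose screen: n = 3, normalised to control.” for “reference.”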

[5] = test system: HCMV (Towne-BAC-GFP) strain; settings: read-out: reported IC50; reported value used to validate the assay; cited from earlier work
[6] = GBM6, 72 h, read-out: IC 50 in GBM6
[7] = GBM6, read-out: IC50 (highest cytotoxicity)

SMILES: FC1C(c2ccc(Cl)cc2)=NOC12CCCO2 (stereo not drawn) [4d, 3-(4-Chlorophenyl)-4-fluoro-1,6-dioxa-2-azaspiro[4.4]non-2-ene]
- reduction in GFP levels (mean fluorescence intensity, MFI) [1]: significant reduction in MFI
- cytotoxicity on HFF cells [2]: did not show significant cytotoxicity

SMILES: O=[N+]([O-])c1ccc(C2=NOC3(CCCO3)C2F)cc1 (stereo not drawn) [4h, 4-Fluoro-3-(4-nitrophenyl)-1,6-dioxa-2-azaspiro[4.4]non-2-ene]
- reduction in GFP levels (mean fluorescence intensity, MFI) [1]: significant reduction in MFI

SMILES: FC1C(c2ccccc2)=NOC12CCCCO2 (stereo not drawn) [4i, 4-Fluoro-3-phenyl-1,6-dioxa-2-azaspiro[4.5]dec-2-ene]
- reduction in GFP levels (mean fluorescence intensity, MFI) [1]: significant reduction in MFI

- IC50 [4, 6]: 36.1 µM
SMILES: FC1C(c2ccc(Br)cc2)=NOC12CCCCO2 (stereo not drawn) [4l, 3-(4-Bromophenyl)-4-fluoro-1,6-dioxa-2-azaspiro[4.5]dec-2-ene]
- anti-proliferative effect in MDA MB 231 [3]: highest anti-proliferative effect
- IC50 [3]: 68.2 µM
- anti-proliferative activity in GBM6 [4]: robust anti-proliferative activity
- IC50 [4, 7]: 36 to 80 µM

SMILES: FC1C(c2ccc(C(F)(F)F)cc2)=NOC12CCCCO2 (stereo not drawn) [4n, 4-Fluoro-3-(4-(trifluoromethyl)phenyl)-1,6-dioxa-2-azaspiro[4.5]dec-2-ene]
- reduction in GFP levels (mean fluorescence intensity, MFI) [1]: significant reduction in MFI
- cytotoxicity on HFF cells [2]: did not show significant cytotoxicity

SMILES: O=[N+]([O-])c1ccc(C2=NOC3(CCCCO3)C2F)cc1 (stereo not drawn) [4o, 4-Fluoro-3-(4-nitrophenyl)-1,6-dioxa-2-azaspiro[4.5]dec-2-ene]
- reduction in GFP levels (mean fluorescence intensity, MFI) [1]: significant reduction in MFI

- IC50 [4, 6]: 43.2 µM
SMILES: O=C1CCC2(ON=C(c3c(Cl)cccc3Cl)C2F)O1 (stereo not drawn) [5f, 3-(2,6-Dichlorophenyl)-4-fluoro-1,6-dioxa-2-azaspiro[4.4]non-2-en-7-one]
- anti-proliferative effect in MDA MB 231 [3]: highest anti-proliferative effect
- IC50 [3]: 79.8 µM
- anti-proliferative activity in GBM6 [4]: robust anti-proliferative activity
- IC50 [4, 7]: 36 to 80 µM

SMILES: Nc1nc(O)c2ncn(COC(CO)CO)c2n1 [GCV, ganciclovir]
- IC50 [5]: 5.2 µM
